# Measurements taken from ChEMBL document CHEMBL4602686, “A Meroisoprenoid, Heptenolides, and C-Benzylated Flavonoids from Sphaerocoryne gracilis ssp. gracilis” (J Nat Prod, 2020).
# Activity calls are given as the source filed them. No cut-off for these calls is given here.
# Legend:
# Plasmodium falciparum [1] = experiment: Antimalarial activity against chloroquine-sensitive Plasmodium falciparum 3D7 assessed as reduction in parasite growth at 40 uM incubated for 72 hrs by DAPI staining based fluorescence assay; format: functional, organism-based
# Procedure, shortened: (§1)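 Asexual P. falciparum 3D7 growth read by a high-content imaging assay. Each compound was tested at one concentration: 20 μM for line 1 and 40 μM for line 2. The value is percentage growth inhibition. The 20 μM values are the mean of at least two independent measurements.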
# Plasmodium falciparum [2] = experiment: Antimalarial activity against chloroquine-resistant Plasmodium falciparum Dd2 assessed as reduction in parasite growth at 40 uM incubated for 72 hrs by DAPI staining based fluorescence assay; format: functional, organism-based
# Procedure, shortened: (§2)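 P. falciparum Dd2 (chloroquine-resistant) growth read by high-content imaging. Isolates were screened at a single 40 μM concentration, and some were also given at 20 μM. Values are percentage growth inhibition, as the mean of at least two independent measurements.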
# Hepacivirus hominis [3] = experiment: Inhibition of (CAG)33/FF/HCV/Ren.pA51 mRNA cap-dependent translation assessed as reduction in firefly level at […] after 60 mins by dual luciferase reporter gene assay
# Hepacivirus hominis [4] = experiment: Inhibition of (CAG)33/FF/HCV/Ren.pA51 mRNA cap-independent translation assessed as reduction in renilla level at […] after 60 mins by dual luciferase reporter gene assay
# Plasmodium falciparum [5] = experiment: Antimalarial activity against chloroquine-sensitive Plasmodium falciparum 3D7 assessed as reduction in parasite growth at 20 uM incubated for 72 hrs by DAPI staining based fluorescence assay; format: functional, organism-based; procedure, shortened: as §1
# Plasmodium falciparum [6] = experiment: Antimalarial activity against chloroquine-resistant Plasmodium falciparum Dd2 assessed as reduction in parasite growth at 20 uM incubated for 72 hrs by DAPI saining based fluorescence assay; format: functional, organism-based; procedure, shortened: as §2
# Plasmodium falciparum [7] = experiment: Antimalarial activity against chloroquine-sensitive Plasmodium falciparum 3D7 assessed as reduction in parasite rowth incubated for 72 hrs by DAPI staining based fluorescence assay; format: functional, organism-based; details: 3D7, 72 h
# Plasmodium falciparum [8] = experiment: Antimalarial activity against chloroquine-resistant Plasmodium falciparum Dd2 assessed as reduction in parasite growth incubated for 72 hrs by DAPI staining based fluorescence assay; format: functional, organism-based; details: Dd2, 72 h
# [9] = Cytotoxicity against HEK293 cells assessed as growth inhibition at 40 uM relative to control; format: cell-based; details: human, read-out: GI
# HEK293 = experiment: Cytotoxicity against HEK293 cells; format: cell-based; details: Homo sapiens
# [10] = test system: Plasmodium falciparum 3D7; experiment: Selectivity ratio of IC50 for HEK293 cells to IC50 for antimalarial activity against Plasmodium falciparum 3D7; details: human, HEK293 cells versus Plasmodium falciparum 3D7
Compound,inhibition (Hepacivirus hominis [3]),inhibition (Hepacivirus hominis [4]),Activity (Plasmodium falciparum [5]),Activity (Plasmodium falciparum [6]),IC50 (Plasmodium falciparum [7]) [µM],also measured
O=C1C[C@@H](c2ccccc2)Oc2c(Cc3cccc(O)c3O)c(O)c(Cc3cccc(O)c3O)c(O)c21,inactive,inactive,,,,Activity (Plasmodium falciparum [1]): inactive; Activity (Plasmodium falciparum [2]): inactive
O=c1cc(-c2ccccc2)oc2cc(O)cc(O)c12,inactive,inactive,Active,Active,,
O=C1C[C@@H](c2ccccc2)Oc2cc(O)c(Cc3cccc(O)c3O)c(O)c21,inactive,inactive,Active,Active,,
COC(=O)/C=C/C(=O)C[C@H](O)COC(=O)c1ccccc1,inactive,inactive,,,1.4,IC50 (Plasmodium falciparum [8]): 4.1 µM; inhibition at 40 µM [9]: 100%
C[C@@](O)(COC(=O)/C=C/c1ccccc1)[C@H](O)COC(=O)c1ccccc1,,,,,,Activity (Plasmodium falciparum [1]): inactive; Activity (Plasmodium falciparum [2]): inactive
CC(C)=CCC[C@@H](C)[C@H]1C[C@H](O)[C@@]2(C)C3=CC[C@H]4C(C)(C)[C@@H](O)CC[C@]4(C)C3=CC[C@]12C,,,,,,Activity (Plasmodium falciparum [1]): inactive; Activity (Plasmodium falciparum [2]): inactive
O=C1C[C@@H](c2ccccc2)Oc2c(Cc3ccccc3O)c(O)c(Cc3ccccc3O)c(O)c21 [DICHAMANETIN],,,,,9.3,IC50 (Plasmodium falciparum [8]): 6.7 µM; inhibition at 40 µM [9]: 75%
O=c1cc(-c2ccccc2)oc2c(Cc3cccc(O)c3O)c(O)cc(O)c12,inactive,inactive,Active,Active,,
O=C1C[C@@H](c2ccccc2)Oc2cc(O)c(Cc3ccccc3O)c(O)c21,,,Active,Active,,
O=C1C=C/C(=C/[C@H](O)CO)O1,,,,,10.5,
CC(=O)O[C@@H](/C=C1/C=CC(=O)O1)COC(=O)c1ccccc1,,,,,4.8,IC50 (Plasmodium falciparum [8]): 6.7 µM; IC50 (HEK293): 11.8 µM; selectivity ratio [10]: 3
O=C1C=C/C(=C/[C@H](O)COC(=O)c2ccccc2)O1,inactive,inactive,,,3.7,
O=C1C[C@@H](c2ccccc2)Oc2c(Cc3ccccc3O)c(O)cc(O)c21,,,Active,Active,,
O=C1C[C@@H](c2ccccc2)Oc2cc(O)cc(O)c21,,,,,,Activity (Plasmodium falciparum [1]): inactive; Activity (Plasmodium falciparum [2]): inactive
